Compounds with a hit are over-represented: about 1.2% of the library has one in this group of screens.
CAL PDZ FP-1 = blocks peptide binding to the human CAL PDZ domain; Q9HD26; purified CAL PDZ, TMR-peptide fluorescence polarization, 1 h; inhibition, % at 24.9 µM; 300,000 tested, 0.92% active;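 active means mean inhibition of at least 30% with at least half of replicates also reaching 30%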;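 further: 0% = DMSO neutral control and 100% = excess unlabeled competitor peptide PRC23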
CAL PDZ FP-2 = blocks peptide binding to human CAL PDZ domain; Q9HD26; purified CAL PDZ, TMR-peptide fluorescence polarization, 1 h; inhibition, % at 20 µM; 330,000 tested, 0.02% active; AID 504414;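 active means highest replicate inhibition of at least 40%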;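 further: plate controls were DMSO neutral control wells for no effect and unlabeled competitor peptide control wells for full effect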
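Test system: tagged CAL PDZ domain / Buffer or medium: sodium phosphate/NaCl buffer pH 7.4 with TCEP, IgG, Thesit / Reagent: TMR-labelled reporter peptide T*-PRC34 bound in PDZ groove / Compound dosing: single point, 20 µM / Schedule: 1 h incubation at room temperature before polarization reading / Technique: fluorescence polarization (mP) / Benchmarks: unlabelled peptide, DMSO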
ARNT-TACC3 inh = disruptors of human ARNT/TACC3 interaction. Q9Y6A5. AlphaScreen His-ARNT PAS-B/GST-TACC3 binding, luminescence; TACC3 fragment carries E629A point mutation. inhibition, % at 9.99 µM. 390,000 tested, 0.66% active;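 active means mean inhibition of replicates at least 50% and at least half of replicates each reaching 50%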;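 further: 0% = complete ARNT plus TACC3 wells and 100% = ARNT alone without TACC3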
ARNT Alpha ctr-1 = counter-screen for ARNT/TACC3 inhibitors: AlphaScreen artifacts. shares compounds with ARNT-TACC3 inh. His-ARNT PASB-GST AlphaScreen artifact counter-screen, luminescence. AC50, µM (highest dose often 68 µM), inactives show at the top dose activity change, negative = signal decrease. 1,200 tested, 50% active. AID 651705;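 active means every separate test run was called active for a drop in luminescence, with AC50 within twice the top valid dose, actives reach about 71 µM in these data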
ARNT Alpha ctr-2 = produces AlphaScreen artifacts in ARNT-TACC3 counter-screen; shares compounds with ARNT-TACC3 inh; Dual-tagged His-ARNT PASB-GST AlphaScreen artifact counter-screen; AC50, µM; 45 tested, 70% active;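 active means luminescence drop, with half-maximal potency fitted within twice the sample's top valid dose, cut at about 70 µM in these data; inactive means the rest, including signal moving the wrong way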
Numbers without * were called inactive; . = not tested or not shown; + = active, no number; [ ] = another dose, or the depositor's remark.

SMILES | CAL PDZ FP-1 | CAL PDZ FP-2 | ARNT-TACC3 inh | ARNT Alpha ctr-1 | others
CCOC(=O)C(Cc1ccccc1)C(=O)Nc1nccs1 (stereo not given) | -1.6 | 0.7 | -4.1 | .
Cc1ccccc1NCc1nc2ccccc2n1C | -1.4 | 0.1 | 2.6 | .
CCCCCOc1ccc(NC(=O)CSc2cccc3cccnc23)cc1 | -4.8 | -0.3 | 58.0* | 63.4µM*
Cc1noc(C)c1S(=O)(=O)Nc1ccc2c(c1)C(=O)N([C@H](C)CO)C[C@@H](C)[C@H](CN(C)S(=O)(=O)c1cccs1)OCCCC[C@H](C)O2 | . | . | 5.5 | .
C/C(=N\NC(=O)c1ccncc1)C12CC3CC(CC(C3)C1)C2 | -3.8 | -0.7 | 50.9* | 4.6%
Cc1coc2c(C)c3oc(=O)c(CC(=O)N[C@@H](CC(C)C)C(=O)O)c(C)c3cc12 | -3.6 | -1.0 | -7.0 | .
Cc1ccc(NC(=O)CSCC(=O)Nc2ccc(S(=O)(=O)N3CCOCC3)cc2)cc1 | -5.6 | -1.9 | 0.6 | .
CCOc1ccc(C2=Nn3c(nnc3-c3ccco3)SC2)cc1 | -3.5 | 23.4 | 4.5 | .
CN(C)CCCNC(=O)C[C@@H]1CC[C@@H]2[C@@H](COc3ccc(NC(=O)c4ccccc4F)cc3C(=O)N2C)O1 | . | . | -8.0 | .
O=C(N/N=C/c1c(Cl)nc2ccccn2c1=O)c1cccnc1 | -4.1 | -2.8 | 56.7* | -10.3%
O=c1[nH]cnc2c1C(c1ccccc1[N+](=O)[O-])c1c(nc[nH]c1=O)O2 | -2.4 | -0.9 | 50.0* | -34.7%
O=C(NCCCO)c1cc(-c2ccccc2)on1 | . | . | . | -1.6%[38 µM]
CC1(C)CC(=O)C(C=NCCCO)=C(O)C1 | -0.4 | -1.9 | 20.7 | .
COc1ccc(CCNC(=O)C(=O)c2c(C)[nH]c3ccccc23)cc1 | -2.4 | -2.1 | -1.6 | .
C/C=C/c1ccc([C@H]2[C@@H](CNC(=O)CC)N(Cc3ccccn3)[C@H]2CO)cc1 | . | . | 46.6* | -15.2%[42 µM]
CC(C)C#Cc1ccc2c(c1)O[C@@H](CN(C)C(=O)CN(C)C)[C@@H](C)CN([C@@H](C)CO)S2(=O)=O | . | . | 99.5* | -13.0%[38 µM]
C[C@@H]1CCCCO[C@H](CN(C)C(=O)CCCN(C)C)[C@H](C)CN([C@@H](C)CO)C(=O)c2cc(NS(=O)(=O)c3ccc(F)cc3)ccc2O1 | . | . | -10.5 | .
O=C(O)c1ccc(N=Nc2c(O)[nH]c3ccc(Br)cc23)cc1 | -4.5 | . | . | .
COc1ccc(CNC(=O)c2cccc(C)c2[N+](=O)[O-])cc1 | -4.7 | -1.3 | -17.8 | .
COc1ncnc2c1NC(=O)CS2 | -0.1 | 0.1 | -6.6 | .
CNC[C@@H]1Oc2ccc(NC(=O)c3ccncc3)cc2CC(=O)N([C@H](C)CO)C[C@@H]1C | . | . | -2.2 | .
Cc1nc(SCC(=O)Nc2cccc(Cl)c2)n[nH]1 | 0.9 | 0.4 | -10.4 | .
C[C@@H]1CN([C@@H](C)CO)C(=O)c2cc(NC(=O)Cc3ccccc3)ccc2O[C@@H]1CN(C)S(=O)(=O)c1ccc(F)cc1 | . | . | -4.1 | .
C/C=C/c1ccc2c(c1)O[C@@H](CN(C)C(=O)Cc1ccccc1)[C@@H](C)CN([C@@H](C)CO)S2(=O)=O | . | . | -5.9 | .
O=C(NC1CCC1)[C@@H]1[C@@H](CO)[C@@H]2Cn3c(ccc(-c4ccccc4)c3=O)[C@@H]2N1Cc1ccccn1 | . | . | -2.5 | .
SMILES | CAL PDZ FP-1 | CAL PDZ FP-2 | ARNT-TACC3 inh | ARNT Alpha ctr-1 | others
Fc1ccc(NC(=S)NCc2ccccn2)cc1 | -1.3 | -0.6 | 4.3 | .
CO[C@@H]1CN(C)C(=O)c2cc(NC(=O)c3ccccc3)ccc2OC[C@@H](C)N(C(=O)C2CC2)C[C@H]1C | . | . | 12.1* | 1.9%[38 µM]
O=C(COC(=O)c1ccc([N+](=O)[O-])o1)Nc1ccc(F)cc1 | -2.1 | 1.0 | + | -5.2%
O=C(C[C@@H]1CC[C@H]2[C@@H](COC[C@H](O)CN2C(=O)c2cnccn2)O1)NCc1ccccc1 | . | . | 2.2 | .
C[C@@H]1CN([C@@H](C)CO)C(=O)Cc2cc(NC(=O)Nc3ccc(F)cc3)ccc2O[C@H]1CN(C)Cc1ccc(Oc2ccccc2)cc1 | . | . | -10.8 | .
NNc1nnc(-c2ccccc2)c(-c2ccccc2)n1 | -1.3 | 0.2 | 52.3* | 50.5µM*
C=CCOc1ccc(C(c2c(C(=O)O)[nH]c3ccccc23)c2c(C(=O)O)[nH]c3ccccc23)cc1 | -3.1 | 3.3 | -2.6 | .
O=C(NCC[C@@H]1CC[C@@H](NC(=O)c2cnccn2)[C@@H](CO)O1)Nc1ccc(Cl)cc1 | . | . | -6.3 | .
CCn1c(Cc2ccccc2)nnc1SCC(=O)Nc1ccc(N)cc1 | -1.0 | 0.2 | 57.2* | -10.2%
COc1cc(NC(=O)CSCc2ccc(Cl)cc2)c(C(=O)O)cc1OC | . | -0.8 | -2.4 | .
